Source: article PMC10233671 (ACS Omega, 2023)
Converted amounts (≈) assume the structure as drawn.

How the values were obtained:
[1] = biological target: mitochondrial complex I (Bos taurus, UniProt P03887+P17694+P42026); assay: Bos taurus complex I activity assay; assay type: biochemical; conditions: 10 μM, SMPs
Outline: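 Complex I from bovine heart sub-mitochondrial particles, prepared at 4 °C from isolated mitochondria and cleared at 16,000g. In a 96-well plate, SMPs were mixed with 10 μM test compound or positive control (rotenone, antimycin A or KCN). The reaction was started by injecting 200 μM NADH. NADH oxidation was followed at 340 nm for 8 min.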

[2] = cited from earlier work
[3] = biological target: bovine mitochondrial cytochrome bc1 (complex III) (Bos taurus, UniProt P00157); assay: Oxygen consumption assay with bovine heart sub-mitochondrial particles; assay type: biochemical
[4] = system: Mtb H37Rv; conditions: reported value; cited from earlier work
[5] = biological target: Msmeg CIII2CIV2 (Mycolicibacterium smegmatis, UniProt A0R052+I7GD61); assay: Oxygen consumption assay with purified CIII2CIV2; assay type: biochemical, Mycobacterium smegmatis
[6] = system: viable mycobacteria in the sputum; conditions: phase 2a multiple-dose trial; cited from earlier work
[7] = biological target: T1, mitochondrial CIII2 (cytochrome bc1) (Candida albicans, UniProt P0C8L0); assay: C. albicans complex III activity assay; assay type: biochemical; conditions: 10 and 1 μM
T1 sequence (P0C8L0 1-387): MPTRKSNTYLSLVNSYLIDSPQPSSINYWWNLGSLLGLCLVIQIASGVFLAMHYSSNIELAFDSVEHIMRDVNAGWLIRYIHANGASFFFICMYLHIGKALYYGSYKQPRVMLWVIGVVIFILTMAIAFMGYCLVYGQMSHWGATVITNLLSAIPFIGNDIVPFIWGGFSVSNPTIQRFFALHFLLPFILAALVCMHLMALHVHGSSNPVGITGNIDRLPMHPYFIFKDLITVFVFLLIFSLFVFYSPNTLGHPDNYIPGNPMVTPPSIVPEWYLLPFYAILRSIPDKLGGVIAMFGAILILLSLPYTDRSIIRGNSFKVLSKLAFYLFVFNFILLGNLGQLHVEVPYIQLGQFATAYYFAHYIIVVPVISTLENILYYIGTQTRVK

Chain of mitochondrial complex I (P03887 whole entry): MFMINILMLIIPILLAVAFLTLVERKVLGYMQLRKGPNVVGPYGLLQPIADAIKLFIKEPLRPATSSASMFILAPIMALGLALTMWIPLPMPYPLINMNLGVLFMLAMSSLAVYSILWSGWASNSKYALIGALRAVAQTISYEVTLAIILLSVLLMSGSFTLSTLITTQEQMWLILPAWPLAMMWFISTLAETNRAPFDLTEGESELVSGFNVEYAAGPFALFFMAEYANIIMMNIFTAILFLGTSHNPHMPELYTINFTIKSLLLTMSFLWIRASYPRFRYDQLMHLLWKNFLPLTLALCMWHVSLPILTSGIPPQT
Chain of mitochondrial complex I (P42026 38-216): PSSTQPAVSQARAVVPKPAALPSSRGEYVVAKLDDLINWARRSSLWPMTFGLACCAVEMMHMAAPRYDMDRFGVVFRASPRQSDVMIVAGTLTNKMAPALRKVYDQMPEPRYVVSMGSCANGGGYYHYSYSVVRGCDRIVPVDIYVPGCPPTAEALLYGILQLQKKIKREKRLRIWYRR
Chain of mitochondrial complex I (P17694 34-463): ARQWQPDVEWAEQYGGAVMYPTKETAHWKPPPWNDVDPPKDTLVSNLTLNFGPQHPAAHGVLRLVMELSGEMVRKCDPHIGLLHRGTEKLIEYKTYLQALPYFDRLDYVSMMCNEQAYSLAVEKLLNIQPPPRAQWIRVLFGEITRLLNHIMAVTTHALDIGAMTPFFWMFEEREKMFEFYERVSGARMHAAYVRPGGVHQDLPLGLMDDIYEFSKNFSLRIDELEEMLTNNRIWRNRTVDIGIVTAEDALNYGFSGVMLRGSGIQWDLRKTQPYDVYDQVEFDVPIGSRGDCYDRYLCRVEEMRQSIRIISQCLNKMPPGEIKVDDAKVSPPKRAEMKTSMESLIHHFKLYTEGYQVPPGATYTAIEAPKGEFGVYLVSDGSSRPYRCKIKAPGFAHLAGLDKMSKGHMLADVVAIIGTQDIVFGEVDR

In the case of CCc1nc2ccc(Cl)cn2c1C(=O)NCc1ccc(N2CCC(c3ccc(OC(F)(F)F)cc3)CC2)cc1 [Compound Q203], the “inhibition of / binding to mitochondrial complex I” value [1] is given as “do not inhibit”, the half-life [2] is given as 13.38 ± 9.4704 days and the “activity against bovine mitochondrial cytochrome bc1” value [3] is given as “did not show activity”. The “inhibition in SMPs” value ([3]; 1 μM) was “no inhibition was detected”, the “inhibition in SMPs” value ([3]; 10 μM) was “some inhibition” and the inhibition at 10 µM ([3]; read-out: inhibition of complex III in SMPs) was 80%. For the same compound, the MIC50 [4] was 2.7 nM (≈ 1.5 ng/mL), the IC50 [5] was 99 ± 32 nM and the “early bactericidal activity” value [6] was “dose-dependent reduction in the load of viable mycobacteria in the sputum”. For the same compound, the “inhibition of purified C. albicans CIII2” value [7] was “No inhibition was observed”.
